Source: ChEMBL document CHEMBL4118104, “Design, Synthesis, and Evaluation of Orally Bioavailable Quinoline-Indole Derivatives as Innovative Multitarget-Directed Ligands: Promotion of Cell Proliferation in the Adult Murine Hippocampus for the Treatment of Alzheimer's Disease” (J Med Chem, 2018)
One block for each molecule: values may come before it. Calls of active or inactive are those of the source. No cut-off for these calls is given here.

Tests used:
[1] = Permeability of compound at 100 ug/ml after 10 hrs by PAMPA assay; type: ADME; settings: read-out: permeability
PC-12 [2] = test: Cytotoxicity against rat undifferentiated PC12 cells at 0.5 to 50 uM after 72 hrs by MTT assay; type: cell-based; settings: pc-12, 72 h
SH-SY5Y = test: Neuroprotective activity against t-BuOOH-induced oxidative stress in human SH-SY5Y cells assessed as inhibition ROS accumulation pre-incubated for 24 hrs before t-BuOOH challnge for 30 mins by DCFH-DA probe based fluorescence assay; type: functional, cell-based
Outline: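 SH-SY5Y cells; test agents at 1–0.01 µM, oxidative stress induced by tert-butyl hydroperoxide; intracellular ROS read by DCFH-DA fluorescence; at least three independent experiments in sextuplicate; EC50 derived.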

PC-12 [3] = test: Induction of rat PC12 cell proliferation at 0.5 to 50 uM after 72 hrs by microscopic analysis; type: functional, cell-based
Outline: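 Undifferentiated PC12 cells cultured 72 h with compound at 0.5–50 µM (images at 10 µM) or with NGF 50 ng/ml, then examined under a digital microscope.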

[4] = Metabolic stability in Sprague-Dawley rat liver microsomes assessed as metabolic rate constant at 100 uM up to 180 mins by HPLC-UV analysis; settings: 3 h
[5] = Half life in Sprague-Dawley rat liver microsomes at 100 uM up to 180 mins by HPLC-UV analysis; settings: microsomes
Mus musculus [6] = test: Toxicity in C57BL/6 mouse assessed as mortality at 677 to 2000 mg/kg, ig measured continuously during first 4 hrs, intermittently for following 24 hrs and occasionally thereafter for 14 consecutive days; type: organism-based; settings: in vivo, po
Outline: (§1)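 Adult C57BL/6 mice, 12 weeks old, given single intragastric doses of 0, 677, 1333 or 2000 mg/kg (n = 6 per dose, 3 male and 3 female). Abnormal behaviour and deaths observed continuously for the first 4 h, intermittently over the next 24 h, then occasionally for 14 days to catch delayed effects.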

Mus musculus [7] = test: Toxicity in C57BL/6 mouse assessed as abnormal behavior at 677 to 2000 mg/kg, ig measured continuously during first 4 hrs, intermittently for following 24 hrs and occasionally thereafter for 14 consecutive days; type: organism-based; settings: in vivo, po; outline: as §1
Mus musculus [8] = test: Toxicity in C57BL/6 mouse assessed as effect on water intake at 677 to 2000 mg/kg, ig measured continuously during first 4 hrs, intermittently for following 24 hrs and occasionally thereafter for 14 consecutive days; type: organism-based; settings: in vivo, po
Mus musculus [9] = test: Toxicity in C57BL/6 mouse assessed as effect on food intake at 677 to 2000 mg/kg, ig measured continuously during first 4 hrs, intermittently for following 24 hrs and occasionally thereafter for 14 consecutive days; type: organism-based; settings: in vivo, po
Mus musculus [10] = test: Toxicity in C57BL/6 mouse assessed as effect on body weight at 677 to 2000 mg/kg, ig measured continuously during first 4 hrs, intermittently for following 24 hrs and occasionally thereafter for 14 consecutive days; type: organism-based; settings: in vivo, po
Mus musculus [11] = test: Toxicity in C57BL/6 mouse assessed as macroscopic abnormalities of stomach at 677 to 2000 mg/kg, ig after 14 consecutive days; type: organism-based; settings: in vivo, po
Mus musculus [12] = test: Toxicity in C57BL/6 mouse assessed as macroscopic abnormalities of intestine at 677 to 2000 mg/kg, ig after 14 consecutive days; type: organism-based; settings: in vivo, po
Mus musculus [13] = test: Toxicity in C57BL/6 mouse assessed as macroscopic abnormalities of spleen at 677 to 2000 mg/kg, ig after 14 consecutive days; type: organism-based; settings: in vivo, po
Mus musculus [14] = test: Toxicity in C57BL/6 mouse assessed as histological abnormalities of heart at 2000 mg/kg, ig after 14 consecutive days by hematoxylin/eosin dye-based microscopic analysis; type: organism-based; settings: in vivo, po
Outline: (§2)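 Adult C57BL/6 mice, 12 weeks old, single intragastric doses of 0, 677, 1333 or 2000 mg/kg (n = 6 per dose, 3 male/3 female); behaviour and mortality observed over 14 days; liver, heart, lung and brain examined by HE staining at 2000 mg/kg.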

Mus musculus [15] = test: Toxicity in C57BL/6 mouse assessed as histological abnormalities of lung at 2000 mg/kg, ig after 14 consecutive days by hematoxylin/eosin dye-based microscopic analysis; type: organism-based; settings: in vivo, po, 336 h; outline: as §2
Mus musculus [16] = test: Toxicity in C57BL/6 mouse assessed as histological abnormalities of liver at 2000 mg/kg, ig after 14 consecutive days by hematoxylin/eosin dye-based microscopic analysis; type: organism-based; settings: in vivo, po, 336 h; outline: as §2
Mus musculus [17] = test: Toxicity in C57BL/6 mouse assessed as histological abnormalities of brain at 2000 mg/kg, ig after 14 consecutive days by hematoxylin/eosin dye-based microscopic analysis; type: organism-based; settings: in vivo, po, 336 h; outline: as §2
Mus musculus [18] = test: Toxicity in C57BL/6 mouse assessed as macroscopic abnormalities of kidney at 677 to 2000 mg/kg, ig after 14 consecutive days; type: organism-based; settings: in vivo, po
Mus musculus [19] = test: Induction of cell proliferation in C57BL/6 mouse hippocampal neurons in DG region assessed as BrdU-incorporation at 0.5 uL/hr, icv for 7 days by immunohistochemical analysis (reference value: 7.8%); type: functional
Mus musculus [20] = test: Induction of cell proliferation in C57BL/6 mouse hippocampal neurons in CA1 region assessed as BrdU-incorporation at 0.5 uL/hr, icv for 7 days by immunohistochemical analysis (reference value: 3.2%); type: functional
Mus musculus [21] = test: Induction of cell proliferation in C57BL/6 mouse hippocampal neurons in CA2 region assessed as BrdU-incorporation at 0.5 uL/hr, icv for 7 days by immunohistochemical analysis (reference value: 2.4%); type: functional
Mus musculus [22] = test: Induction of cell proliferation in C57BL/6 mouse hippocampal neurons in CA3 region assessed as BrdU-incorporation at 0.5 uL/hr, icv for 7 days by immunohistochemical analysis (reference value: 1.4%); type: functional
Mus musculus [23] = test: Induction of cell proliferation in C57BL/6 mouse hippocampal neurons in DG region assessed as BrdU-incorporation at 30 mg/kg, po administered via gavage for 7 days by immunohistochemical analysis (reference value: 2.2%); type: functional
Outline: (§3)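 C57BL/6 mice, 12 weeks old, n = 6, individually housed beforehand without wheels. Compound gavaged 30 mg/kg/day for 7 days with daily IP BrdU 50 mg/kg; BrdU+ cells counted by immunohistochemistry per hippocampal volume; two-way ANOVA.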

Mus musculus [24] = test: Induction of cell proliferation in C57BL/6 mouse hippocampal neurons in CA1 region assessed as BrdU-incorporation at 30 mg/kg, po administered via gavage for 7 days by immunohistochemical analysis (reference value: 2.3%); type: functional; outline: as §3
Mus musculus [25] = test: Induction of cell proliferation in C57BL/6 mouse hippocampal neurons in CA2 region assessed as BrdU-incorporation at 30 mg/kg, po administered via gavage for 7 days by immunohistochemical analysis (reference value: 2.4%); type: functional; outline: as §3
Mus musculus [26] = test: Induction of cell proliferation in C57BL/6 mouse hippocampal neurons in CA3 region assessed as BrdU-incorporation at 30 mg/kg, po administered via gavage for 7 days by immunohistochemical analysis (reference value: 1.5%); type: functional; outline: as §3
Mus musculus [27] = test: Toxicity in C57BL/6 mouse assessed as macroscopic abnormalities of heart at 677 to 2000 mg/kg, ig after 14 consecutive days; type: organism-based; settings: in vivo, po
Mus musculus [28] = test: Toxicity in C57BL/6 mouse assessed as macroscopic abnormalities of lung at 677 to 2000 mg/kg, ig after 14 consecutive days; type: organism-based; settings: in vivo, po, 336 h
Mus musculus [29] = test: Toxicity in C57BL/6 mouse assessed as macroscopic abnormalities of liver at 677 to 2000 mg/kg, ig after 14 consecutive days; type: organism-based; settings: in vivo, po

SMILES: CN(C)CCCN1c2ccccc2Sc2ccc(Cl)cc21 [CHLORPROMAZINE]
Papp at 10 h, 100 ug/ml [1]: 5.9 ×10⁻⁶ cm/s

SMILES: Oc1c(Cl)cc(Cl)c2ccc(-c3cc4cc5c(cc4[nH]3)OCO5)nc12
Papp at 10 h, 100 ug/ml [1]: 4.9 ×10⁻⁶ cm/s
Activity (PC-12 [2]): Non-Toxic
EC50 (SH-SY5Y): 330 nM

SMILES: Cl.Oc1cccc2ccc(-c3cc4ccc5c(c4[nH]3)OCO5)nc12
K [4]: 0.01183 min⁻¹
half-life at 3 h, 100 µM [5]: 0.977 h
Activity (Mus musculus [6]): Non-Toxic
Activity (Mus musculus [7]): Non-Toxic
Activity (Mus musculus [8]): Non-Toxic
Activity (Mus musculus [9]): Non-Toxic
Activity (Mus musculus [10]): Non-Toxic
Activity (Mus musculus [11]): Non-Toxic
Activity (Mus musculus [12]): Non-Toxic
Activity (Mus musculus [13]): Non-Toxic
Activity (Mus musculus [14]): Non-Toxic
Activity (Mus musculus [15]): Non-Toxic
Activity (Mus musculus [16]): Non-Toxic
Activity (Mus musculus [17]): Non-Toxic
Activity (Mus musculus [18]): Non-Toxic
Activity (Mus musculus [19]): 43.6%
Activity (Mus musculus [20]): 61.9%
Activity (Mus musculus [21]): 56.1%
Activity (Mus musculus [22]): 49.3%
Activity (Mus musculus [23]): 7.6%
Activity (Mus musculus [24]): 8%
Activity (Mus musculus [25]): 7.5%
Activity (Mus musculus [26]): 3.9%
Activity (Mus musculus [27]): Non-Toxic
Activity (Mus musculus [28]): Non-Toxic
Activity (Mus musculus [29]): Non-Toxic

SMILES: COc1cc2c(cc1OC)C(=O)C(CC1CCN(Cc3ccccc3)CC1)C2 (stereo unspecified) [DONEPEZIL]
K [4]: 0.00889 min⁻¹
half-life at 3 h, 100 µM [5]: 1.3 h

SMILES: Oc1ccc(-c2cc3ccccc3[nH]2)c2cccnc12
Papp at 10 h, 100 ug/ml [1]: 12.8 ×10⁻⁶ cm/s
Activity (PC-12 [2]): Toxic

Further lines, with some results ahead:

Papp at 10 h, 100 ug/ml [1]: 14.8 ×10⁻⁶ cm/s
SMILES: Oc1ccc2[nH]c(-c3ccc4cccc(O)c4n3)cc2c1
Activity (PC-12 [2]): Toxic

Papp at 10 h, 100 ug/ml [1]: 10.6 ×10⁻⁶ cm/s
SMILES: Oc1cccc2ccc(-c3cc4cc(F)ccc4[nH]3)nc12

Papp at 10 h, 100 ug/ml [1]: 5.3 ×10⁻⁶ cm/s
SMILES: Oc1c(Cl)cc(Cl)c2ccc(-c3cc4cc(F)ccc4[nH]3)nc12
Activity (PC-12 [3]): inactive

Papp at 10 h, 100 ug/ml [1]: 6.8 ×10⁻⁶ cm/s
SMILES: Oc1ccc2[nH]c(-c3cc(Cl)c(O)c4ncccc34)cc2c1
Activity (PC-12 [2]): Toxic

Papp at 10 h, 100 ug/ml [1]: 5.2 ×10⁻⁶ cm/s
SMILES: COc1cc2cc(-c3ccc4cccc(O)c4n3)[nH]c2cc1OC

Papp at 10 h, 100 ug/ml [1]: 6.6 ×10⁻⁶ cm/s
SMILES: Oc1c(Cl)cc(Cl)c2ccc(-c3cc4ccccc4[nH]3)nc12
Activity (PC-12 [3]): inactive

Papp at 10 h, 100 ug/ml [1]: 9.1 ×10⁻⁶ cm/s
SMILES: Oc1ccc2[nH]c(-c3ccc(O)c4ncccc34)cc2c1
Activity (PC-12 [2]): Toxic
